Measurements taken from PMC3253528 (Journal of the American Chemical Society, 2011).
“And” between values parts separate entries of the source, which are not always exact repeats. Equal entries are not always repeated.

Assays:
[1] = biological target: T1, procaspase-3 (Homo sapiens, UniProt P42574); assay: procaspase-3 self-activation assay; type: biochemical
T1 sequence (P42574 1-277): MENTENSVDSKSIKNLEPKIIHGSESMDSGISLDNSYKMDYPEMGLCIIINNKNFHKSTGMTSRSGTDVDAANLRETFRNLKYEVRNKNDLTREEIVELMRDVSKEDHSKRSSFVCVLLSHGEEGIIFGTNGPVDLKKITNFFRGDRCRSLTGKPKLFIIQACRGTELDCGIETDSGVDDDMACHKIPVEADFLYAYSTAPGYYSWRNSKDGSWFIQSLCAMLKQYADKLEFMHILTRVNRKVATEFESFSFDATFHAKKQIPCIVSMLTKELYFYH
Procedure, shortened: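 Known promiscuous enzyme-inhibiting aggregators (panel of six) were each tested for ability to activate wild-type procaspase-3. The self-activation assay is run at 37°C.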

[2] = biological target: T2, caspase-3 (Homo sapiens, UniProt P42574); assay: inhibition of mature caspase-3 by known aggregators; type: biochemical
T2 sequence (P42574 29-175 limits assumed): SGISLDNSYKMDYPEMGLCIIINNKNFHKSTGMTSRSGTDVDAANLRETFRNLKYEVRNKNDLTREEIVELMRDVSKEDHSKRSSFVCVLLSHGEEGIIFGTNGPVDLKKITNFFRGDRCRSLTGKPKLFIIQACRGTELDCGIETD
T2 sequence (P42574 176-277 limits assumed): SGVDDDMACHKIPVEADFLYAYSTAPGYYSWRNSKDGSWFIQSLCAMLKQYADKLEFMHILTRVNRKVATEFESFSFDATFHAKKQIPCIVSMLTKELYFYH

[3] = dynamic light scattering; type: physicochemical; conditions: DLS conc. 50 μM

activation of procaspase-3 by known aggregators [1] | inhibition of mature caspase-3 [2] | SMILES | DLS Intensity ([3]; 25°C) | Radius ([3]; 25°C) | DLS Intensity ([3]; 37°C) [kcps] | Radius ([3]; 37°C) [nm]
no activation | inhibited | Nc1c(/N=N/c2ccc(-c3ccc(/N=N/c4cc(S(=O)(=O)O)c5ccccc5c4N)cc3)cc2)cc(S(=O)(=O)O)c2ccccc12 [Congo red] | – | – | – | –
– | – | O=C1OC(c2cc(I)c(O)c(I)c2)(c2cc(I)c(O)c(I)c2)c2ccccc21 [TIPT, 3′,3″,5′,5″-tetraiodophenolpthalein] | 3903.5 kcps and 3903.5 ± 1423.0 kcps | 71.1 nm and 71.1 ± 8.6 nm | 3933.2 ± 1369.0 | 76.7 ± 7.8
